Results on 24 molecules are retold here after ChEMBL document CHEMBL1123559, “Inhibition of phenylethanolamine N-methyltransferase (PNMT) by aromatic hydroxy-substituted 1,2,3,4,-tetrahydroisoquinolines: further studies on the hydrophilic pocket of the aromatic ring binding region of the active site” (J Med Chem, 1987).

For orientation: Ki means a dissociation constant, usually derived from enzyme kinetics or from competition with a known ligand. In general, Vmax refers to the top rate of the reaction or transport when substrate is in excess. A word on the Km: it is the substrate concentration at which the rate is half of its maximum.

Series [1] concerns the target T1, Phenylethanolamine N-methyltransferase (Bos taurus, UniProt P10938).
T1 sequence (P10938 whole entry): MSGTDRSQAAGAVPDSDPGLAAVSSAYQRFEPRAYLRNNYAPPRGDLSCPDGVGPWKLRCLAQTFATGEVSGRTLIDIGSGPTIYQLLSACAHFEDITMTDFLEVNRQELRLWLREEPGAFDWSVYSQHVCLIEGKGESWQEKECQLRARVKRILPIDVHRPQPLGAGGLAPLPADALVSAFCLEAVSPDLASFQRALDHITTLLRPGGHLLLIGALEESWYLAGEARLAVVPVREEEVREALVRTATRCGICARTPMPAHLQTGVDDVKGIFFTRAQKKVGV
The series is described as follows: In vitro inhibition of bovine phenylethylamine N-methyl-transferase (PNMT) using radiochemical assay.

Series [2] is described as follows: Ratio of Vmax to Km. Further details: unit not given here.
Compound in series [3]: COc1cccc2c1C1CC2[C@H](N)C1
Briefly: (§1) In vitro inhibition of Phenylethylamine N-Methyltransferase (PNMT) using radiochemical assay expressed as Vmax.

Compound in series [4]: N[C@@H]1CC2CC1c1cc(O)c(O)cc12
Described as §1.

Compound in series [5]: COc1ccc2c(c1)C1CCC2[C@@H]1N
The series is described as §1.

Compound in series [6]: COc1ccc2c(c1)C1CC2[C@H](N)C1
Described as §1.

Compound in series [7]: N[C@@H]1CC2C[C@@H]1c1ccccc12
The series is described as follows: (§2) In vitro inhibition of Phenylethylamine N-Methyltransferase (PNMT) using radiochemical assay. The procedure, abridged: (§3)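 Bovine adrenal PNMT, partially purified through isoelectric precipitation, was used with phenylethanolamine as the variable substrate. At least three inhibitor concentrations were tested, all below levels giving mixed kinetics. The mix held pH 8.0 phosphate, unlabeled AdoMet (10 μM stock) and [methyl-3H]AdoMet, run 30 min at 37 °C. After a borate quench, product was extracted into toluene/isoamyl alcohol and scintillation counted. Ki and mode came from 1/V vs 1/S plots.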

Compound in series [8]: COc1cccc2c1C1CC2[C@H](N)C1
Described as §2. The method, boiled down:
as §3

Compound in series [9]: COc1ccc2c(c1)C1CCC2[C@@H]1N
Described as §2. The method, boiled down: as §3

Compound in series [10]: COc1ccc2c(c1)C1CC2[C@H](N)C1
Described as §2. The procedure, abridged: as §3

Where only a bound is given, the exact number is not on record here.

`Oc1cccc2c1CCNC2` showed an inhibition constant Ki in series [1] of 90 µM.

Turning to `NC1C2CC[C@H]1c1ccccc12` (some centres undefined), the Ratio in series [2] was found to be 0.12.

Molecule `COc1ccc2c(c1)C1CC2C[C@H]1N` (some centres undefined) registered a Ki in series [1] of over 2000 µM.

`N[C@H]1C2CCC1c1c(O)cccc12` (some centres undefined) returned a Ki in series [1] of over 4000 µM.

With `N[C@@H]1CC2C[C@@H]1c1ccccc12`, the Ratio in [2] amounted to 0.01.

The molecule `COc1cccc2c1C1CC2C[C@H]1N` (some centres undefined) returned a Ki in series [1] of over 2000 µM.

For the molecule `N[C@@H]1CC2CC1c1cc(O)c(O)cc12` (some centres undefined), the Ratio in series [2] was 0.06.

In turn, `N[C@@H]1CC2CC1c1cccc(O)c12` (some centres undefined) yielded a Ki in [1] of over 10000 µM.

As for `COc1ccc2c(c1)C1CC2[C@H](N)C1` (some centres undefined), the Ratio in [2] was 0.01. The molecule further gave a Ki in series [1] of 1260 µM.

Consider `Oc1ccc2c(c1)CCNC2`, for which, in series [1], the Ki is 7.8 µM.

Regarding `COc1cccc2c1C1CC2[C@H](N)C1` (some centres undefined), the Ratio in series [2] was determined as 0.02. The molecule further gave a Ki in [1] of over 2000 µM.

Regarding `COc1cccc2c1CNCC2`, in [1], the inhibition constant Ki came to 3.8 µM.

Molecule `Oc1cccc2c1CNCC2` yielded an inhibition constant Ki in series [1] of 1080 µM.

In series [1], `Oc1cc2c(cc1O)CNCC2` had a Ki of 5.7 µM.

Take `N[C@H]1C2CCC1c1cc(O)ccc12` (some centres undefined): in [1], the Ki was 108 µM.

In the case of `COc1ccc2c(c1)CNCC2`, the Ki in series [1] is 20 µM.

Take `NS(=O)(=O)c1ccc2c(c1)CNCC2`: affinity in series [1] was put at a Ki of […].

Regarding `COc1cccc2c1C1CCC2[C@@H]1N` (some centres undefined), in series [1], the affinity corresponds to a Ki of 1100 µM.

On to `COc1ccc2c(c1)C1CCC2[C@@H]1N` (some centres undefined), for which, in series [2], the Ratio is 0.08. In addition, in series [1], the Ki came to 735 µM.

`N[C@@H]1CC2CC1c1c(O)cccc12` (some centres undefined) returned an inhibition constant (Ki) in series [1] of over 3000 µM.

In series [1], `Oc1ccc2c(c1)CNCC2` showed a Ki of 2.6 µM.

With `c1ccc2c(c1)CCNC2` [1,2,3,4-TETRAHYDROISOQUINOLINE], in [1], the Ki was found to be 10.3 µM.

In series [1], `COc1cccc2c1CCNC2` showed a Ki of 550 µM.

B1: Phenylethanolamine N-methyltransferase (Bos taurus), P10938 (protein)
chain: MSGTDRSQAAGAVPDSDPGLAAVSSAYQRFEPRAYLRNNYAPPRGDLSCPDGVGPWKLRCLAQTFATGEVSGRTLIDIGSGPTIYQLLSACAHFEDITMTDFLEVNRQELRLWLREEPGAFDWSVYSQHVCLIEGKGESWQEKECQLRARVKRILPIDVHRPQPLGAGGLAPLPADALVSAFCLEAVSPDLASFQRALDHITTLLRPGGHLLLIGALEESWYLAGEARLAVVPVREEEVREALVRTATRCGICARTPMPAHLQTGVDDVKGIFFTRAQKKVGV
In the case of B1, the Vmax in series [3] was found to be 0.22 nmol/min/mg; in [4], 0.44 nmol/min/mg; in [5], 0.23 nmol/min/mg; in series [6], 0.06 nmol/min/mg. Further, the Michaelis-Menten constant (Km) in series [7] was 392 µM; in series [8], 970 µM; in series [9], 294 µM; in series [10], 602 µM.
